Reference: ChEMBL document CHEMBL2177098, “Synthesis and evaluation of novel ¹⁸F labeled 2-pyridinylbenzoxazole and 2-pyridinylbenzothiazole derivatives as ligands for positron emission tomography (PET) imaging of β-amyloid plaques” (J Med Chem, 2012)
pKi: −log10 of the molar value. Calls of active or inactive are those of the source. The rule behind the calls is not given here.

How the values were obtained:
Mus musculus [1] = species: Mus musculus; test: Binding affinity to amyloid beta plaques in transgenic C57BL6 mouse hippocampus expressing APP Swedish mutant/PSEN1 at 370 KBq/100 ul after 1 hr by thioflavinS-staining method; type: tissue-based; details: tested as the 18F-labelled form
In short: (§1)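 Paraffin brain sections from 12-month-old Tg mice (C57BL6, APPswe/PSEN1) and age-matched controls, deparaffinized through xylene and graded ethanol, then PBS (0.2 M, pH 7.4) 30 min. Incubated with 18F tracer (370 KBq per 100 μL) 1 h at room temperature, washed in 40% EtOH, rinsed in water, then phosphor plate exposure 2 h. The same sections were afterwards stained with 0.125% thioflavin S in 10% EtOH for 3 min and washed in 40% EtOH.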

Mus musculus [2] = species: Mus musculus; test: Binding affinity to amyloid beta plaques in transgenic C57BL6 mouse hippocampus expressing APP Swedish mutant/PSEN1 at 370 KBq/100 ul after 1 hr by autoradiographic analysis; type: tissue-based; details: tested as the 18F-labelled form; in short: as §1
Mus musculus [3] = species: Mus musculus; test: Binding affinity to amyloid beta plaques in transgenic C57BL6 mouse cortex expressing APP Swedish mutant/PSEN1 at 370 KBq/100 ul after 1 hr by thioflavinS-staining method; details: tested as the 18F-labelled form; in short: as §1
[4] = Displacement of [125I]-IMPY from amyloid beta (1 to 42) fibrils after 2 hrs by gamma-counting analysis
In short: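 Competition binding with aggregated Aβ1-42 fibrils and [125I]IMPY (60000−100000 cpm/100 μL) in 0.05% BSA (1 mL total); inhibitors 10⁻⁴−10^−8.5 M in ethanol. Incubated 37 °C for 2 h, then GF/B vacuum filtration with PBS (0.02 M, pH 7.4) washes and γ counting. Three repeats; IC50 converted to Ki by Cheng−Prusoff.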

Mus musculus [5] = species: Mus musculus; test: Binding affinity to amyloid beta plaques in transgenic C57BL6 mouse cortex expressing APP Swedish mutant/PSEN1 at 370 KBq/100 ul after 1 hr by autoradiographic analysis; details: tested as the 18F-labelled form; in short: as §1
[6] = biological target: Amyloid-beta precursor protein (Homo sapiens) (UniProt P05067); test: Binding affinity to amyloid beta plaques in Alzheimer patient brain at 370 KBq/100 ul after 1 hr by autoradiographic analysis; details: tested as the 18F-labelled form
Sequence of Amyloid-beta precursor protein (Homo sapiens) (P05067 whole entry): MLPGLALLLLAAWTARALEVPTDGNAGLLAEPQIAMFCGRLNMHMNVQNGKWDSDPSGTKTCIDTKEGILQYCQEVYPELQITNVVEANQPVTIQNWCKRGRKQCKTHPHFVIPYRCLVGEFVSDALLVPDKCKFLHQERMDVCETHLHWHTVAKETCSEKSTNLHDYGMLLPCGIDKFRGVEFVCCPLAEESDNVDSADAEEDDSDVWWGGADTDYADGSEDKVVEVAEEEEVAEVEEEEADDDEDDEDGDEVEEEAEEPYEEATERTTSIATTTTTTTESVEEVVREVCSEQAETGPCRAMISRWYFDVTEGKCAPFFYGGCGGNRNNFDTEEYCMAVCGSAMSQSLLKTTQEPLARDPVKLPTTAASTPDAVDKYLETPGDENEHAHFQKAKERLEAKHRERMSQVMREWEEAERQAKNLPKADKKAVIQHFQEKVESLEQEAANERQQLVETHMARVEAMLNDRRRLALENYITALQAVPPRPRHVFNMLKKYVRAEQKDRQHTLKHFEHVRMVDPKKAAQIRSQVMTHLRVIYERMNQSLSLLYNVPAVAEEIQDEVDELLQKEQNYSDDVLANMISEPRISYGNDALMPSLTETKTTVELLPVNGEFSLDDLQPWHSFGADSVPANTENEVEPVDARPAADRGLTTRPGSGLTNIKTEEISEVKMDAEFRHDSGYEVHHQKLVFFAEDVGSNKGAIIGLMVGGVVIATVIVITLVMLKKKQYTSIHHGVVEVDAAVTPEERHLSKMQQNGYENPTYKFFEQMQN

- Activity (Mus musculus [1]): Active
- Activity (Mus musculus [2]): Active
- Activity (Mus musculus [3]): Active
- pKi [4]: 8.00
- Activity (Mus musculus [5]): Active
- Activity [6]: Active
Structure (SMILES): CNc1ccc(-c2nc3ccc(OCCF)cc3s2)cn1
